# Bioassay records as filed in PubChem.
# Hits are enriched below; roughly 3% of the tested compounds scored in any of these assays.
# MPTP inh – permeability transition pore inhibition. hit rate 1.4% among 360,000. inhibition, % at 10 µM. AID 602449. isolated mouse mitochondria, Ca2+ swelling absorbance, 30 min;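 active = inhibition of 50% or more, scaled per plate between neutral and stimulator controls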;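 note: 0% = DMSO wells given calcium and 100% = 1 mM EGTA wells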
# Apaf1 inhib – human Apaf-1 inhibition. inhibition, % at 20 µM. hit rate 0.71% among 330,000. reconstituted apoptosome caspase-3 activity, DEVD-Rh110 fluorescence; active = inhibition of at least 40% at 20 µM;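 note: plate controls were DMSO wells for no effect and DEVD-CHO caspase inhibitor wells for full effect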
#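 Material: reconstituted apoptosome with Apaf-1, cytochrome c, caspase-9, procaspase-3, dATP. Technique: Rh110 fluorescence intensity. Buffer or medium: pH 7.5 Hepes buffer with CHAPS, BSA, DTT. Times: 30 min plus 50 min, RT.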
# Exocytosis inh – blocks lytic granule exocytosis | inhibition, % at 10 µM | hit rate 0.66% among 360,000 | TALL-104 LAMP-1 surface exposure, flow cytometry; cells stimulated with thapsigargin and PMA | AID 651702;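 active = inhibition above about 55%, limit read from the data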
# hiPSC survival – increases survival of single human iPS cells | survival enhancement, % at 20 µM | hit rate 0.044% among 360,000 | AID 602274 | hiPSC single-cell survival, ATPlite luminescence; 100% = ROCK inhibitor wells, 0% = DMSO; in the data active = survival enhancement above about 18%;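 note: cells exposed to compounds for 16 hours before the ATP read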
# MIN6 prolif-1 – inducers of beta-cell replication in MIN6 cells; hit rate 0.29% among 330,000; AID 2380; proliferation, % at 10 µM; MIN6 cells proliferation, ATPlite luminescence, 48 h; cells starved in 0.2% serum; 100% = growth in 10% serum;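 active = compounds whose signal lies at least 3.5 SD above the mean of all wells on their plate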;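 note: 0% = DMSO-treated cells in low-serum medium and 100% = 10% serum control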
# UBC13 inh – human UBC13 polyubiquitination inhibition | inhibition, % at 20 µM | UBC13 polyubiquitin chain formation, TR-FRET | P61088 | hit rate 0.47% among 330,000; in the data active = inhibition above about 45%, passing the limit was not always enough
# Target sequence (P61088 whole entry, looked up): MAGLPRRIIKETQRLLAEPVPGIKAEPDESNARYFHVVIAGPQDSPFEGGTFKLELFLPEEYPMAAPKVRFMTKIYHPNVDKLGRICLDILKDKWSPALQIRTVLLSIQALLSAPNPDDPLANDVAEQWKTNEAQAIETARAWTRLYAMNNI
# MIN6 prolif-2 – MIN6 beta-cell replication induction, confirmed. proliferation increase, % at 50 µM. MIN6 beta-cell proliferation, ATPlite luminescence, 48 h; cells kept in 0.2% serum; scaled between 0.2% and 10% serum. shares compounds with MIN6 prolif-1. 920 tested, under 10 active;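 active = proliferation increase above 40% at any of the four tested concentrations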
# Active calls of the source: *; · = not tested or not shown.
SMILES,MPTP inh,Apaf1 inhib,Exocytosis inh,hiPSC survival,MIN6 prolif-1,UBC13 inh,MIN6 prolif-2
C#CCOCCOCCOCCNc1nc(N2CCN(C(=O)[C@H](CCCCN)n3cc([C@@H](N)CC(C)C)nn3)CC2)nc(N2CCN(C(=O)[C@H](Cc3ccc(O)cc3)n3cc([C@@H](N)CC(C)C)nn3)CC2)n1,·,11,·,·,-3,37,·
O=C(NC1=NCCS1)c1ccc(F)c(S(=O)(=O)N2CCOCC2)c1,0,7,-3,0,1,0,·
COCCN(Cc1cc2ccc(C)cc2[nH]c1=O)S(=O)(=O)c1ccccc1,1,1,-7,0,9.1*,0,-1
COc1ccc(CCN(C)C(=O)c2cc(-c3ccccc3)nc3ccc(C)cc23)cc1OC,0,37,11,0,11*,3,-6
O=C(NCc1cccs1)c1ccc2sc([C@H]3C[C@H](O)[C@@H](CO)O3)nc2c1,-1,·,5,1,·,·,·
CC(=O)c1cccc(NC(=O)CCc2nc3sc4c(c3c(=O)[nH]2)CCCC4)c1,-1,14,0,1,0,13,·
COc1ccc(-c2nnc(SCC(=O)N3CCOCC3)o2)cc1OC,-1,-8,-5,-1,8.5*,0,2
COC(=O)c1ccc(CO/N=C/c2ccc(OC)cc2OC)cc1,1,23,16,0,8.0*,-2,0
COc1ccc(F)cc1S(=O)(=O)NCc1ccccc1,0,0,-1,6,0.0*,8,0
CCc1nc2ccc(C(=O)NCCc3c[nH]c4ccccc34)cn2c1N(C)CCCc1ccccc1,1,·,39,4,·,·,·
CCOC(=O)c1nn(-c2ccc(OC)cc2)c(=O)c2c(N)scc12,0,20,5,2,-2,-18,·
CCOc1ccc(OCC)c(NC(=O)CN2CCN(CC(=O)NC(C)C)CC2)c1,1,2,2,0,-2,-5,·
CCOC(=O)C1CCN(C(=O)C2(NC(=O)Nc3ccc(F)cc3F)CCCCC2)CC1,-1,2,11,0,7.6*,5,-1
COc1ccc2[nH]c3c(c2c1)CCN1C(=O)C(CC(=O)NC/C=C(\C)CCC=C(C)C)C[C@H](C(=O)N2CCOCC2)[C@@]31CCC1CCCC1 (some centres not stated),-1,14,-2,1,·,·,·
CC(O)(c1cccnc1)c1nc(-c2cccc3cccnc23)cs1 (configuration not stated),0,·,4,0,·,·,·
COc1ccc([N+](=O)[O-])cc1NCc1cccnc1,0,-4,-3,1,11*,-2,2
CC(C)Cc1nc2n[nH]c(N)c2c2c1CCC2,0,19,-4,2,0.0*,-5,2
CCCC(=O)N(CCN(C(=O)CCC)c1ccccc1)c1ccccc1,2,-1,-5,-1,8.8*,6,-3
Cc1ccccc1NC(=S)NCc1ccc2c(c1)cc(C)n2C,0,7,-5,-4,-7,8,·
CCCCOC(=O)CSc1nc2c(c(=O)[nH]c(=O)n2C)n1C/C=C(\C)Cl,2,3,5,-1,5.4*,-1,-4
COc1ccc(OCc2cc(C(=O)N(Cc3nccn3C)C(C)C)no2)c2ccccc12,-1,10,21,2,12*,2,-6
Cc1ccc(NC(=S)NNC(=S)NC2CCCCC2)cc1,9,-3,-2,1,-4,-14,·
Cc1cc(Cl)ccc1C(O)c1ncc(-c2cccc(C(F)(F)F)c2)[nH]1 (configuration not stated),10,·,9,1,·,·,·
COc1ccc(-c2[nH]c(-c3ccc(C)cc3)nc2SCC(=O)Nc2nccs2)cc1,27,3,3,3,-2,-9,·
CCc1onc(C)c1C(=O)O,-1,5,3,0,7.5*,6,-3
Cc1ccc(S(=O)(=O)N(C)C[C@@H]2Oc3ncc(C#CCC(C)C)cc3C(=O)N([C@H](C)CO)C[C@H]2C)cc1,-2,·,-7,-2,·,·,·
COc1ccccc1CCC(=O)Nc1ccc(S(=O)(=O)Nc2nccs2)cc1,-1,2,0,0,13*,-1,1
c1coc(CNc2ncnc3nc[nH]c23)c1,-1,-9,-8,3,0,15,·
